The values below come from PMC5901721 (Cancer research, 2018).

The subject of experiment [1] is MLC2 phosphorylation in SCC12 cells. The settings on record: cited from earlier work.
In experiment [2] the test system is MRCKα. Nature of the experiment: MRCKα pS1003 western blot in HEK293 cells expressing FLAG-MRCKα. In kind it is cell-based, human. The settings on record: 3 µM, 2 hours. The essentials: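 HEK293 cells were transfected with 10 μg pEF-FLAG-MRCKα using a lipid reagent. After 48 h, they were treated 2 h with DMSO, 3 μM or 1 μM test compound. Cells were washed in PBS and lysed in 1% SDS, 50 mM Tris-HCl pH 7.4. Lysates were shredded and analysed by SDS-PAGE and western blot for MRCKα pS1003.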

Experiment [3] concerns SCC12 cells. The settings on record: cited from earlier work.

Regarding `O=C(Nc1cn[nH]c1-c1ccccn1)c1nn(C2CCNCC2)cc1Cl` [BDP5290], the MLC phosphorylation entry in experiment [1] is “reduced MLC phosphorylation”. The pS1003 immunoreactivity result in experiment [2] was “blocked”. For the same molecule, in experiment [3], the SCC12 organotypic invasion entry is given as “inhibited SCC12 organotypic invasion”.
